Measurements reported in ChEMBL document CHEMBL5614453 (ACS Med Chem Lett, 2024).
One block for each molecule: values may come before it. Activity calls are given as the source filed them.

Columns and labels:
Mus musculus [1] = experiment: Antihyperalgesic activity in CFA induced CD-1 albino mouse assessed as inhibition of mechanical hyperalgesia by measuring paw withdrawal latency at 50 to 200 mg/kg, po measured after 40 mins by paw pressure test; assay type: functional, organism-based; details: dose 50-200 mg/kg
How it was run: (§1)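 Mechanical hyperalgesia measured by Paw Pressure test before dosing and every 20 min afterward, as paw-withdrawal latency (s). Values are means of 6 mice over 2 experimental sets; statistics vs pretest (0 min) and vs vehicle-treated controls.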

Mus musculus [2] = experiment: Antihyperalgesic activity in CFA induced CD-1 albino mouse assessed as inhibition of mechanical allodynia by measuring paw withdrawal threshold at 50 to 200 mg/kg, po measured after 80 mins by von frey test; assay type: functional, organism-based; details: dose 50-200 mg/kg
How it was run: (§2)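 Von Frey testing before dosing and every 20 min afterward. Read-out is the weight (g) the animal tolerated on the paw. Mean of 6 mice from 2 experimental sets; compared with pretest (0 min) and with vehicle-treated controls.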

Carbonic anhydrase 4 = Carbonic anhydrase 4 (Homo sapiens, UniProt P22748); experiment: Inhibition of human CA4 preincubated for 15 mins by phenol red dye based stopped flow CO2 hydration assay
Carbonic anhydrase 4, sequence (P22748 whole entry): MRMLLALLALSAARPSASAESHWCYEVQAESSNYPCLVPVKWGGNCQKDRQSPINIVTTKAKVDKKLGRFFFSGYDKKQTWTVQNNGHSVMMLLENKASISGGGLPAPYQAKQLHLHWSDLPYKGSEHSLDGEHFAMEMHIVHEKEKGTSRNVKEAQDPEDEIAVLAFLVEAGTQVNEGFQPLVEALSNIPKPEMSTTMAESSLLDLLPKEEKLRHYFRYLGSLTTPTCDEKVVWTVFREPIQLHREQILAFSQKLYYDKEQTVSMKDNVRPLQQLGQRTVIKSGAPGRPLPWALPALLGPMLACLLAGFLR

Mus musculus [3] = experiment: Antihyperalgesic activity in CFA induced CD-1 albino mouse assessed as inhibition of mechanical hyperalgesia by measuring paw withdrawal latency at 50 to 200 mg/kg, po measured after 80 mins by paw pressure test; assay type: functional, organism-based; details: dose 50-200 mg/kg; how it was run: as §1
Mus musculus [4] = experiment: Antihyperalgesic activity in CFA induced CD-1 albino mouse assessed as inhibition of mechanical allodynia by measuring paw withdrawal threshold at 50 to 200 mg/kg, po measured after 40 mins by von frey test; assay type: functional, organism-based; details: dose 50-200 mg/kg; how it was run: as §2
Mus musculus [5] = experiment: Antihyperalgesic activity in po dosed CFA induced CD-1 albino mouse assessed as inhibition of mechanical hyperalgesia by measuring paw withdrawal latency measured every 20 mins by paw pressure test; assay type: functional, organism-based; details: dose 50-200 mg/kg; how it was run: as §1
Mus musculus [6] = experiment: Antihyperalgesic activity in CFA induced CD-1 albino mouse assessed as inhibition of thermal hyperalgesia by measuring licking latency at 50 to 200 mg/kg, po measured after 40 mins by hot plate test; assay type: functional, organism-based; details: dose 50-200 mg/kg
How it was run: (§3)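 Hot plate test before dosing and every 20 min after. Time (s) to first hind-paw licking recorded. Mean of 6 mice from 2 experimental sets; compared with pretest (0 min) and vehicle controls.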

Mus musculus [7] = experiment: Antihyperalgesic activity in po dosed CFA induced CD-1 albino mouse assessed as inhibition of mechanical allodynia by measuring paw withdrawal threshold measured every 20 mins by von frey test; assay type: functional, organism-based; details: dose 50-200 mg/kg; how it was run: as §2
Carbonic anhydrase 9 = Carbonic anhydrase 9 (Homo sapiens, UniProt Q16790); experiment: Inhibition of human CA9 preincubated for 15 mins by phenol red dye based stopped flow CO2 hydration assay
Carbonic anhydrase 1 = Carbonic anhydrase 1 (Homo sapiens, UniProt P00915); experiment: Inhibition of human CA1 preincubated for 15 mins by phenol red dye based stopped flow CO2 hydration assay
Carbonic anhydrase 1, sequence (P00915 whole entry): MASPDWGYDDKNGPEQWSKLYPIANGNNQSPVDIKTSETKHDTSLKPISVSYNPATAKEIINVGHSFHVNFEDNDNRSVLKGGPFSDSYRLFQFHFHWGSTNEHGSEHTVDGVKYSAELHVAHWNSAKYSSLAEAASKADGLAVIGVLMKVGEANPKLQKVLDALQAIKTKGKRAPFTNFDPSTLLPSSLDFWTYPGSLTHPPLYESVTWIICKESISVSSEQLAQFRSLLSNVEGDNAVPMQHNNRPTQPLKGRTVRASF

Carbonic anhydrase 12 = Carbonic anhydrase 12 (Homo sapiens, UniProt O43570); experiment: Inhibition of human CA12 preincubated for 15 mins by phenol red dye based stopped flow CO2 hydration assay
Carbonic anhydrase 12, sequence (O43570 whole entry): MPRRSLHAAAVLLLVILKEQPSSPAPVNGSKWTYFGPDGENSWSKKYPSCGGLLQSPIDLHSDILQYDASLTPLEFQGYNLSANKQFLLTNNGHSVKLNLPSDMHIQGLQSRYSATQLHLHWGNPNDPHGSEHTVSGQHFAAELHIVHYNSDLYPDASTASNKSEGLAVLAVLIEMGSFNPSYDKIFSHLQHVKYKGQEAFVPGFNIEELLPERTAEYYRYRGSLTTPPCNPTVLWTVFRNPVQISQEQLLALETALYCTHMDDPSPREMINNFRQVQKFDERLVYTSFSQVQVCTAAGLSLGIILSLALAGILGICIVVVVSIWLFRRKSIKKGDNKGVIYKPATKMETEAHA

Carbonic anhydrase 7 = Carbonic anhydrase 7 (Homo sapiens, UniProt P43166); experiment: Inhibition of human CA7 preincubated for 15 mins by phenol red dye based stopped flow CO2 hydration assay
Carbonic anhydrase 7, sequence (P43166 whole entry): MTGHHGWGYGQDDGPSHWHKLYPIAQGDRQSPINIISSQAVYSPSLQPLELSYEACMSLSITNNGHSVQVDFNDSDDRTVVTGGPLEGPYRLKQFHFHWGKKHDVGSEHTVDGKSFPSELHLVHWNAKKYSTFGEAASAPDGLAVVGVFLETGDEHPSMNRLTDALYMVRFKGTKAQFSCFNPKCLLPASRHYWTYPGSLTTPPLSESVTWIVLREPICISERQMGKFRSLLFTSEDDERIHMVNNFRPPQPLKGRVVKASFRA

Mus musculus [8] = experiment: Antihyperalgesic activity in CFA induced CD-1 albino mouse assessed as inhibition of thermal hyperalgesia by measuring licking latency at 50 to 200 mg/kg, po measured after 80 mins by hot plate test; assay type: functional, organism-based; details: dose 50-200 mg/kg; how it was run: as §3
Mus musculus [9] = experiment: Antihyperalgesic activity in po dosed CFA induced CD-1 albino mouse assessed as inhibition of thermal hyperalgesia by measuring licking latency measured every 20 mins by hot plate test; assay type: functional, organism-based; details: dose 50-200 mg/kg; how it was run: as §3
Mus musculus [10] = experiment: Antihyperalgesic activity in CFA induced CD-1 albino mouse assessed as inhibition of mechanical hyperalgesia by measuring paw withdrawal latency at 220 mg/kg, po measured every 20 mins by paw pressure test; assay type: functional, organism-based; how it was run: as §1
Mus musculus [11] = experiment: Antihyperalgesic activity in CFA induced CD-1 albino mouse assessed as inhibition of mechanical allodynia by measuring paw withdrawal threshold at 330 mg/kg, po measured after 20 to 100 mins by von frey test; assay type: functional, organism-based; details: time 20-100 min; how it was run: as §2
Mus musculus [12] = experiment: Antihyperalgesic activity in CFA induced CD-1 albino mouse assessed as inhibition of thermal hyperalgesia by measuring licking latency at 220 mg/kg, po measured every 20 mins by hot plate test; assay type: functional, organism-based; how it was run: as §3
Mus musculus [13] = experiment: Antihyperalgesic activity in CFA induced CD-1 albino mouse assessed as inhibition of mechanical hyperalgesia by measuring paw withdrawal latency at 330 mg/kg, po measured after 20 to 100 mins by paw pressure test; assay type: functional, organism-based; details: time 20-100 min; how it was run: as §1
Mus musculus [14] = experiment: Antihyperalgesic activity in CFA induced CD-1 albino mouse assessed as inhibition of thermal hyperalgesia by measuring licking latency at 330 mg/kg, po measured after 20 to 100 mins by hot plate test; assay type: functional, organism-based; details: time 20-100 min; how it was run: as §3
Mus musculus [15] = experiment: Antihyperalgesic activity in CFA induced CD-1 albino mouse assessed as inhibition of mechanical allodynia by measuring paw withdrawal threshold at 220 mg/kg, po measured every 20 mins by von frey test; assay type: functional, organism-based; how it was run: as §2
Carbonic anhydrase 2 = Carbonic anhydrase 2 (Homo sapiens, UniProt P00918); experiment: Inhibition of human CA2 preincubated for 15 mins by phenol red dye based stopped flow CO2 hydration assay
Mus musculus [16] = experiment: Antihyperalgesic activity in CFA induced CD-1 albino mouse assessed as increase in pain threshold by measuring licking latency at 270 mg/kg, po measured after 40 mins by hot plate test; assay type: functional, organism-based
How it was run: (§4)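 Mice received an intraplantar CFA injection, and vehicle-treated animals served as controls. Thermal hyperalgesia was measured by hot plate as time in s to the first hind-paw licking. Readings were taken before dosing and every 20 min afterwards. Values are the mean of 6 mice from 2 experimental sets.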

Mus musculus [17] = experiment: Antihyperalgesic activity in CFA induced CD-1 albino mouse assessed as inhibition of mechanical hyperalgesia by measuring paw withdrawal latency at 270 to 405 mg/kg, po measured every 20 mins by paw pressure test; assay type: functional, organism-based; details: dose 270-405 mg/kg
How it was run: (§5)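 Inflammatory pain was induced by intraplantar CFA, with vehicle-treated controls. Mechanical hyperalgesia was measured by paw pressure test as paw withdrawal latency (s), before dosing and every 20 min after. Values are the mean of 6 mice from 2 experimental sets.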

Mus musculus [18] = experiment: Antihyperalgesic activity in CFA induced CD-1 albino mouse assessed as increase in pain threshold by measuring paw withdrawal latency at 405 mg/kg, po measured after 40 mins by paw pressure test; assay type: functional, organism-based; how it was run: as §5
Mus musculus [19] = experiment: Antihyperalgesic activity in CFA induced CD-1 albino mouse assessed as inhibition of mechanical allodynia by measuring paw withdrawal threshold at 270 to 405 mg/kg, po measured every 20 mins by von frey test; assay type: functional, organism-based; details: dose 270-405 mg/kg
Mus musculus [20] = experiment: Antihyperalgesic activity in CFA induced CD-1 albino mouse assessed as increase in pain threshold by measuring paw withdrawal latency at 270 mg/kg, po measured after 40 mins by paw pressure test; assay type: functional; how it was run: as §5
Mus musculus [21] = experiment: Antihyperalgesic activity in CFA induced CD-1 albino mouse assessed as increase in pain threshold by measuring licking latency at 405 mg/kg, po measured after 40 mins by hot plate test; assay type: functional, organism-based; how it was run: as §4
Mus musculus [22] = experiment: Antihyperalgesic activity in CFA induced CD-1 albino mouse assessed as increase in pain threshold by measuring paw withdrawal latency at 405 mg/kg, po measured after 40 mins by von frey test; assay type: functional, organism-based
Mus musculus [23] = experiment: Antihyperalgesic activity in CFA induced CD-1 albino mouse assessed as increase in pain threshold by measuring paw withdrawal latency at 270 mg/kg, po measured after 40 mins by von frey test; assay type: functional
How it was run: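 Intraplantar CFA was used to induce inflammatory pain in mice, with vehicle-treated controls. Mechanical allodynia was measured by Von Frey test as the weight (g) tolerated on the paw, before dosing and every 20 min after. Values are the mean of 6 mice from 2 experimental sets.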

Ki (Carbonic anhydrase 4): > 100 µM | Ki (Carbonic anhydrase 9): > 100 µM | Ki (Carbonic anhydrase 1): > 100 µM | Ki (Carbonic anhydrase 12): > 100 µM | Ki (Carbonic anhydrase 7): > 100 µM
SMILES: CC(=O)Oc1ccccc1C(=O)O [ASPIRIN]
Activity (Mus musculus [1]): Active | Activity (Mus musculus [2]): inactive | Activity (Mus musculus [3]): inactive | Activity (Mus musculus [4]): Active | Activity (Mus musculus [5]): Dose-Dependent Effect | Activity (Mus musculus [6]): Active | Activity (Mus musculus [7]): Dose-Dependent Effect | Activity (Mus musculus [8]): inactive | Activity (Mus musculus [9]): Dose-Dependent Effect

Ki (Carbonic anhydrase 4): 77.3 µM | Ki (Carbonic anhydrase 9): 10.9 µM | Ki (Carbonic anhydrase 1): 72.5 µM | Ki (Carbonic anhydrase 12): 14 µM | Ki (Carbonic anhydrase 7): 18.5 µM | Ki (Carbonic anhydrase 2): 64.3 µM
SMILES: CC(=O)Sc1ccccc1C(=O)O
Activity (Mus musculus [10]): Active | Activity (Mus musculus [11]): Active | Activity (Mus musculus [12]): Active | Activity (Mus musculus [13]): Active | Activity (Mus musculus [14]): Active | Activity (Mus musculus [15]): Active

SMILES: CC(=O)[Se]c1ccccc1C(=O)O
Activity (Mus musculus [16]): Active | Activity (Mus musculus [17]): Active | Activity (Mus musculus [18]): inactive | Ki (Carbonic anhydrase 4): 48 µM | Activity (Mus musculus [19]): Active | Activity (Mus musculus [20]): >50% | Activity (Mus musculus [21]): inactive | Ki (Carbonic anhydrase 9): 1.4 µM | Ki (Carbonic anhydrase 1): 5.2 µM | Activity (Mus musculus [22]): inactive | Ki (Carbonic anhydrase 12): 8.2 µM | Ki (Carbonic anhydrase 7): 5.2 µM | Activity (Mus musculus [23]): >50% | Ki (Carbonic anhydrase 2): 32 µM
